Furin inhibitor: blocks human furin protease activity. P09958. purified furin, fluorogenic substrate cleavage. inhibition, % at 20 µM or 30 µM. 220,000 compounds, 0.061% hits; in the data active = inhibition above about 25%
Target sequence (P09958 108-714 limits assumed): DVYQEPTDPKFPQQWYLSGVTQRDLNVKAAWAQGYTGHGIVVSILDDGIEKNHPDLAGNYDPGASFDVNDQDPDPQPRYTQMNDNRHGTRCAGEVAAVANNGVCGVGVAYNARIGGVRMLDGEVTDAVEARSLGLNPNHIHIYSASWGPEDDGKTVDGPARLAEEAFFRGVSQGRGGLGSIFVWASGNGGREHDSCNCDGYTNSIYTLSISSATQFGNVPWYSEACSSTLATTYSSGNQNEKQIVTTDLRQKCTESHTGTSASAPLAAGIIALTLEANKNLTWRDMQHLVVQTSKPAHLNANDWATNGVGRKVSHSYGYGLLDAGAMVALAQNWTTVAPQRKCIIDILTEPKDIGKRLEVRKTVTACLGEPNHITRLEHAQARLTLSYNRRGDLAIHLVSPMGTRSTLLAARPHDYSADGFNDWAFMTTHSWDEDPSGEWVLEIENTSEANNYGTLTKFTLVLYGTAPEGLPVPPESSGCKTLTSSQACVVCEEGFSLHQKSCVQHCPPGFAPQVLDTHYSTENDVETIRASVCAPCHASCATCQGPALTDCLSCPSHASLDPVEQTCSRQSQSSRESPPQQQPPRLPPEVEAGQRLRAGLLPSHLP
Insulin prom up: MIN6 insulin promoter up-regulation; 190,000 compounds, 0.3% hits; z-score at 5 µM; AID 1625; MIN6 insulin promoter-GFP reporter, high-content imaging; stronger effect = higher value;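 active = z-score above 3 at 5 µM with at least 500 cells counted in the well; inconclusive = wells under 500 cells, flagged as cytotoxic or low count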
Dynein transport: dynein cargo transport inhibition. 3617.4 mouse cells, GR-EGFP nuclear translocation imaging; test concentration mostly 20 µM; stimulated with dexamethasone, 1 µM; stronger effect = lower value. z-score, hits read low. 220,000 compounds, 0.47% hits;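 active = plate z-score of nuclear minus cytoplasmic receptor signal below a set negative limit, without overly bright fluorescence or cell loss, cut at about -3.5 in these data, passing the limit was not always enough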;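 note: z-score of nuclear minus cytoplasmic ring GR-EGFP intensity difference per well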
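Buffer or medium: Induction medium lacking tetracycline, stripped serum | Also added: Dexamethasone agonist, 1.0 µM final, for 30 min | Timing: 48 h induction, 1 h compound, 30 min dex at 37 °C | Detection: Formaldehyde fixation, Hoechst nuclear stain, 10x automated fluorescence imaging | Measure: Nuclear versus cytoplasmic GR-EGFP signal, averaged per well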
HSV replic up: HSV replication enhancement. HSV replication augmentation in cells, fold increase. maximum fold increase. 220,000 compounds, 0.005% hits. AID 1956; in the data active = maximum fold increase above about 1.5; inconclusive = no clear call, values can overlap the other calls; tested in PC3 cells
Insulin prom inh: TRM-6 insulin promoter activity inhibition | TRM-6 cells, insulin promoter-eGFP reporter, imaging; reporter expression induced with tamoxifen | inhibition, % at 2 µM | 130,000 compounds, 0.9% hits;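 active = inhibition above the mean plus 3 SD, with well images judged a real hit on visual review, cut at about 60% in these data, passing the limit was not always enough; inconclusive = inhibition over the cutoff but images rejected on review; inactive = inhibition not above the cutoff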
Autophagy HCS: alters autophagy in cells. 190,000 compounds, 0.98% hits. calls only at 10 µM (by protocol). MEF GFP-LC3 puncta imaging; test concentration mostly 10 µM;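 active = percentage of spot-positive cells more than 3 SD above its plate mean, without a fluorescence outlier flag or 80% toxicity; inconclusive = no clear call, values can overlap the other calls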;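 note: spot-positive cell cutoff set from DMSO-treated cells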
* marks the source's active call; other numbers are inactive results; i = inactive; ? = inconclusive; . = no result shown; + = active, no number. Rows were chosen to be rich in hits. Some 2% of all compounds tested hit in one or more screens of this group.

SMILES	Furin inhibitor	Insulin prom up	Dynein transport	HSV replic up	Insulin prom inh	Autophagy HCS
Cc1cc(C)c2c(c1)N[C@H](c1cccs1)[C@@H]1CCO[C@H]21	-26	-0.9	-0.73	i	.	.
CCOC(=O)c1ccc(NC(=S)N2CCN(CCNC3=CC(=O)CC(C)(C)C3)CC2)cc1	-9	0.06	0.14	i	-56	i
CCCCCCOc1ccc(/C=c2\s/c(=C(/C#N)C(=O)NCc3ccco3)n(-c3ccccc3)c2=O)cc1	-2	-0.32	2.6	i	-14	+
O=c1oc2c(CN3CCCCC3)c(O)ccc2cc1-c1nc2ccccc2[nH]1	.	3.6*	.	.	.	.
Cc1c(Nc2nc3ccccc3nc2NS(=O)(=O)c2ccccc2)c(=O)n(-c2ccccc2)n1C	-10	0.55	-0.075	i	.	+
FC(F)(F)c1ccc2c(c1)NCC1CCCN21 (stereo not given)	-10	0.17	0.52	i	.	+
CC(=O)Nc1ccc(Nc2cc(C)nc3c(-c4ccc(Cl)cc4)cnn23)cc1	-16	.	0.19	i	80*	i
COc1ccc([N+](=O)[O-])cc1NC(=O)c1ccc(Br)s1	-17	0.24	-0.64	i	.	i
O=C(COC(=O)c1ccc(Cl)nc1)NCCC1=CCCCC1	-17	-0.55	-0.028	i	.	i
CCC12CN3CC(CC)(CN(C1)C3c1c(O)ccc3ccccc13)C2=O (stereo not given)	-13	.	0.066	i	25	+
Cc1nc(NC(=O)COC(=O)CCS(=O)(=O)c2ccccc2Cl)c(Cl)cc1Cl	-17	4.2*	-2.4	i	-21	i
Cc1nn(C2CCS(=O)(=O)C2)c(Cl)c1/C=C/C(=O)OCC(=O)c1cc(C)n(-c2ccc(F)cc2)c1C (stereo not given)	0	0.64	1.3	i	17	i
CCCCCCc1cc2cc(-c3nnc(-c4ccccc4OC)o3)c(=O)oc2cc1O	-21	8.9*	-0.45	.	-22	?
CCCN1C(=O)c2cccc3c(N4CCCCC4)ccc(c23)C1=O	5	.	0.79	?	-245	+
Cc1ccc(-n2c(C)nc3c(cnn3-c3ccc(F)cc3)c2=O)cc1C	-22	-0.4	-0.36	i	-44	+
C=CCOC(=O)/C(=C/c1cccnc1)NC(=O)c1ccccc1	-13	-0.03	-0.48	i	.	.
CCC(NC(=O)Nc1nnc(C(F)(F)F)s1)(C(F)(F)F)C(F)(F)F	-18	-0.4	0.2	i	.	+
Nc1[nH]nc2nc3ccccc3cc12	1	0.33	0.41	i	-14	i
O=C(NCc1ccco1)c1ccc(C(F)(F)F)cc1	3	-0.09	-0.2	i	78*	i
Cc1ccc(-c2nnc(CCC(=O)NCC3C4CC5CC(C4)CC3C5)o2)s1 (stereo not given)	-27	0.86	-1.3	i	.	i
COc1ccccc1N/C(=N/S(=O)(=O)c1ccc(C)cc1)c1ccc(Cl)cc1	-15	-0.64	0.99	i	.	i
CCN(CCNC(=O)C1CCN(S(=O)(=O)CC)CC1)c1ccccc1	-8	0.75	0.41	i	20	i
COc1ccc(/C=C\C(=O)NCc2ccc3[nH]c(C)cc3c2)cc1OC	-3	-0.43	-0.33	i	35	i
O=C(CCN1C(=O)C2CCCCC2C1=O)Nc1ccc(F)c(F)c1F (stereo not given)	-12	1.2	0.55	i	.	+
CCN1/C(=C2\OC(=S)N(C)C2=O)C=Cc2ccccc21	0	.	0.14	i	.	i
SMILES	Furin inhibitor	Insulin prom up	Dynein transport	HSV replic up	Insulin prom inh	Autophagy HCS
Cn1cc(C(N)=O)c2ccccc21	-24	1.5	-0.54	i	.	i
c1ccc(-n2ncc3c(N4CCN(c5ccccn5)CC4)nc(N4CCCCCC4)nc32)cc1	4	4.1*	3.4	i	.	i
CC(=O)Nc1ccc(NC(=O)c2ccc(CSc3ccccc3)o2)cc1	-31	0.75	-0.8	i	82*	i
COc1cc(/C=C/C(=O)O)cc(OC)c1OC	-8	0.83	2.2	i	.	.
CN(C1CC(C)(C)NC(C)(C)C1)S(=O)(=O)CC12CCC(CC1=O)C2(C)C (stereo not given)	-28	-0.06	-0.59	i	.	.
CCc1ccc(OCC(=O)N(C)C)c(Br)c1	-17	-0.68	-0.64	i	16	+
COC(=O)Nc1ccc(S(=O)(=O)Nc2ccc(C)cc2)cc1	-16	-0.24	-0.59	i	-3	i
O=C(/C=C/c1ccoc1)c1ccccc1O	-9	0.33	-1.7	i	-35	i
Cc1c(NC(=O)c2cnn3cccnc23)c(=O)n(-c2ccccc2)n1C	-18	-0.6	-0.14	i	75*	i
O=C(Nc1nc2ccccc2s1)c1cc2c(s1)-c1ccccc1OC2	-21	-0.78	i	i	.	+
Cc1ccc(C(=O)N/N=C/c2ccc(-c3ccccc3[N+](=O)[O-])o2)cn1	3	-0.04	0.31	i	.	i
Cc1cc2nnc(SCC(=O)NCc3cccs3)n2c2ccccc12	-2	-0.63	2	i	14	+
O=C1N=C(N2CCCC2)S/C1=C\c1ccccc1	-12	.	0.4	i	-170	i
NC(=S)N=Nc1c(O)[nH]c2c(Br)cc(Br)cc12	-30	-0.1	-0.35	i	.	i
CCC(=O)NC1OC(CO)C(O)C(O)C1O (stereo not given)	-21	0.62	0.56	i	.	i
O=S(=O)(c1ccc(Cl)cc1)n1c(Cc2ccccc2)nc2ccccc21	-16	-0.26	0.0042	i	41	i
COc1ccc(-c2ccc(C#N)c(SCC(=O)Nc3sc4c(c3C#N)CCC4)n2)cc1OC	-16	-0.48	-0.078	i	-44	+
CCCCN(CCCC)C(=O)C1(P(=O)(c2ccccc2)c2ccccc2)CCC1	-13	-1.3	-0.056	i	.	.
COc1ccccc1NC(=O)Nc1c(C)n(C)n(-c2ccccc2)c1=O	-19	0.29	-0.55	i	100*	i
CCC(C)(C)C(=O)Nc1ccc(OC)cc1[N+](=O)[O-]	-8	0.13	3.2	i	100*	i
CCc1ccc(-n2c(=O)c3ccccc3n(CC(=O)NCc3ccco3)c2=O)cc1	-17	-0.49	2.5	i	-78	i
Cc1cccc(C)c1NC(=O)COC(=O)Cc1ccsc1	-21	.	-1	i	67*	i
COc1cccc(C(=O)Nc2ccccc2C(=O)N2CCCC2)c1	-14	3.3*	-0.6	i	-14	i
CN(C)C(CNC(=S)Nc1ccc(Cl)cc1)c1cccnc1 (stereo not given)	-26	-0.06	-0.016	i	-7	i
CCC(=O)N(Cc1cc(=O)[nH]c2ccccc12)c1ccc(C)cc1	-20	-0.45	-0.12	i	.	.
CN(C)C=Nc1nonc1-c1ncn[nH]1	-7	0.46	-0.33	i	0	+
O=C(Nc1cc(Sc2nc3ccccc3s2)cc([N+](=O)[O-])c1)c1cccc(F)c1F	-15	-0.12	-0.28	i	.	i
O=C(COc1ncnc2ccccc12)NCC1CCCO1 (stereo not given)	-18	0.53	1.8	i	.	+
